The subject of series [1] is Human immunodeficiency virus 1. Briefly: Resistance index, ratio of IC50 for antiviral activity against HIV1 expressing integrase Y143R mutant to IC50 for antiviral activity against HIV1 expressing wild type integrase. The format is functional. The method in brief:
(§1)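 Fold shift computed as the inflection point (IP) against mutant HIV-1 divided by the IP against wild-type virus. Both IPs come from a kinetic HIV replication (viral kinetics) potency assay run in 50% normal human serum (NHS).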

A short description of series [2]: Oral bioavailability in rat. The format is ADME, organism-based. The note with it: in vivo.
Series [3] in a line: Plasma clearance in rat. Format: ADME, organism-based.
Series [4] in a line: Oral bioavailability in dog. The format is ADME, organism-based, Canis lupus familiaris. To be noted: in vivo.
The test system of series [5] is Human immunodeficiency virus 1. The series can be described thus: Antiviral activity against HIV1 infected in human MT4 cells expressing GFP incubated for 48 to 72 hrs in absence of 50% normal human serum by multiple round viral replication kinetics assay. The format is functional.
A short description of series [6]: Intrinsic clearance in human hepatocytes at 1 uM by LC-MS/MS method. To be noted: read-out: CLH. Format: ADME, cell-based, Hepatocyte.
The test system of series [7] is Human immunodeficiency virus 1. Briefly: Antiviral activity against HIV1 infected in human MT4 cells expressing GFP incubated for 48 to 72 hrs in presence of 50% normal human serum by multiple round viral replication kinetics assay. The format is functional.
The subject of series [8] is Human immunodeficiency virus 1. Briefly: Resistance index, ratio of IC50 for antiviral activity against HIV1 expressing integrase E92Q mutant to IC50 for antiviral activity against HIV1 expressing wild type integrase. Format: functional. The method in brief:
as §1

For series [9], the system named is Human immunodeficiency virus 1. Briefly: Resistance index, ratio of IC50 for antiviral activity against HIV1 expressing integrase Q148R mutant to IC50 for antiviral activity against HIV1 expressing wild type integrase. Format: functional. The method in brief: as §1
Series [10] is described as follows: Plasma clearance in dog. Format: ADME, organism-based, Canis lupus familiaris.

What is called bioavailability is dose-corrected exposure relative to a reference, in per cent. Usually clearance stands for the volume of plasma or blood freed of the substance per unit of time. A high value points to efficient removal.

For the compound `CC(C)n1c(C(=O)N(C)C)c2c(c(O)c1=O)C(=O)N(Cc1ccc(F)c(Cl)c1)CC2`, the “Ratio IC50” value in [1] was determined as 2; in series [8], 1; in series [9] it was 1. The bioavailability in [2] was determined as 29%; in [4] it was 44%. In addition, the clearance in [3] was found to be 2.3 mL/min/kg; in series [10] it was 2.2 mL/min/kg. For the same compound, the IP in [5] is 6 nM; in [7], 53 nM. Also, the CLint scaled at 1 µM in series [6] was below 20 mL/min/kg.
